# Hits are enriched below; roughly 11% of the tested compounds scored in any of these assays.
# RORA act: activates the human nuclear receptor RORA; CHO-K1 Gal4-RORA LBD luciferase reporter, luminescence; percent increase over mock-subtracted basal signal; activation, % at 10 µM; 65,000 compounds, 1.5% hits;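 active = activation above the mean of all tested compounds plus 3 SD, cut at about 49% in these data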;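 note: 0% = DMSO-treated RORA cells and 100% = added signal equal to DMSO minus mock-transfected cells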
# Target sequence (P35398 whole entry, looked up, the tested form may be a part): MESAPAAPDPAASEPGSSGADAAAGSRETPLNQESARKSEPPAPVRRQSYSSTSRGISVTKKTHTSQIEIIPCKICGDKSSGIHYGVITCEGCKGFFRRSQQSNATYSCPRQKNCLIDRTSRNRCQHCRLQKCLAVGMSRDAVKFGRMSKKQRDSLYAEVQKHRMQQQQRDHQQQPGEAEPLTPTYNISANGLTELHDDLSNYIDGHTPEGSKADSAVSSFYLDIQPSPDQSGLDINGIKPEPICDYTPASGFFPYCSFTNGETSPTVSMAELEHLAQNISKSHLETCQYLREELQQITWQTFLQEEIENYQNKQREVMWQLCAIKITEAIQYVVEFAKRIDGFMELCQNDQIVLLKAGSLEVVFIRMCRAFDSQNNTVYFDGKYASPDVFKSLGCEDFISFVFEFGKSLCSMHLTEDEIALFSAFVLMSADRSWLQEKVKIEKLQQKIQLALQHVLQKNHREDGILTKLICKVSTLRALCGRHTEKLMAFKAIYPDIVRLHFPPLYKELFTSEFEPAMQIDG
# M1 agonist: activates the M1 muscarinic receptor; 64,000 compounds, 3% hits; B-score at 10 µM; AID 626; CHO-M1 cells, Fluo-4 calcium fluorescence, agonist mode; active compounds read high;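 active = fluorescence rise, raw or as B-score row- and column-corrected plate score, outside the 99.7% band of its plate's samples, either direction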
# M1 antag: blocks the rat M1 muscarinic receptor response to acetylcholine; P08482; CHO-M1 cells, Fluo-4 calcium, ACh EC80 antagonist mode; active compounds read low; B-score at 10 µM; 64,000 compounds, 3.4% hits;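 active = calcium fluorescence response, raw or row-and-column corrected B-score, differing from the plate sample mean either way at a set confidence level, mostly lower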
# SF-1 act: SF-1 (human) activation. Q13285. CHO-K1 Gal4-SF-1 LBD luciferase reporter; % increase over DMSO SF-1-specific signal. activation, % at 10 µM. 65,000 compounds, 1.9% hits. AID 522;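 active = activation above the mean activation of all tested compounds plus 3 SD, cut at about 50% in these data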
#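 Compound – one dose, 10 µM compound, 1% DMSO · Test system – transient Gal4-SF-1 LBD reporter, CHO-K1 · Input – 4,000 cells in each well · Read-out basis – percent activation relative to DMSO median and mock-transfected background · Replicates – single measurement per compound · Technique – steady-glow luciferase luminescence, read after 15 min reagent incubation · Timing – 20 h compound treatment, 37 °C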
# Htt clearance: mutant huntingtin protein clearance | HeLa Exon1htt(103Q)mCFP, aggregate imaging; zero = plate's median compound well | inhibition, % at 1.5 µM | 47,000 compounds, 0.42% hits;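 active = inhibition of aggregate fluorescence above about 70%, also judged a hit by eye on the cell image, limit read from the data, passing the limit was not always enough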;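 note: cells exposed to compound for three days before fixation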
# D1 allo mod: allosteric modulators of human D1 dopamine receptor | P21728 | HEK293 D1, CRE-luciferase, dopamine EC30 potentiation; actives deviate in either direction | B-score at 10 µM | 58,000 compounds, 5.9% hits;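 active = luminescence count or its row- and column-corrected plate score outside the 99.7% band of the plate's sample wells, on either side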
# M1 antag conf: M1 muscarinic receptor (rat) antagonism, confirmed | shares compounds with M1 antag | CHO-M1 cells, Fluo-4 calcium, ACh EC80 antagonism; active compounds read low | calcium response (max-min fluorescence) at 10 µM | 1,700 compounds, 43% hits | AID 677;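 active = calcium response below the same-plate mean of wells given acetylcholine alone at its 80%-effect dose, minus 3 SD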;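 note: raw fluorescence intensity difference in arbitrary instrument units and not normalized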
# mGluR4 antag: selectivity test for M1 antagonists: human mGluR4 receptor | CHO-mGluR4 calcium flux, Fluo-4 fluorescence, glutamate EC80; active compounds read low | shares compounds with M1 antag | 1,700 compounds, 0.9% hits | fluorescence response (max-min) at 10 µM | AID 678;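 active = fluorescence response below the plate's average for near-maximal glutamate wells, less 3 SD of those wells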;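 note: raw unnormalized fluorescence span taken in the window right after glutamate addition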
# * marks the source's active call; other numbers are inactive results; x = no result shown.
SMILES,RORA act,M1 agonist,M1 antag,SF-1 act,Htt clearance,D1 allo mod,M1 antag conf,mGluR4 antag
CN(C)c1ccc(NC(=O)CN2CCN(CC(=O)Nc3ccc(F)cc3)CC2)cc1,-2,-0.73,-4.6*,20,x,0.54,718,263
c1ccc2c(c1)oc1c(N3CCOCC3)ncnc12,15,-1.5,0.6,-7,x,3.6,x,x
COc1ccc(C(=O)N2CCN(S(=O)(=O)N3CCOCC3)CC2)cc1OC,-4,0.013,0.8,-5,-16,-0.91,x,x
Cc1cc(C(=O)OCC(=O)N(C)C2CCS(=O)(=O)C2)c(C)n1-c1ccccc1 (stereo unspecified),-10,0.12,-2.7*,-10,-19,-0.62,544,227
O=C1CC(NCc2ccncc2)C(=O)N1c1ccc(Cl)cc1 (stereo unspecified),-5,0.052,0.4,-3,-15,0.0079,x,x
COc1ccc(C2NC(=O)NC(O)(C(F)(F)F)C2C(=O)c2ccc(C)cc2)cc1 (stereo unspecified),-6,-0.11,-6.3*,5,28,-0.14,93*,241
CN1CCN(S(=O)(=O)c2ccc(-c3ccc(S(=O)(=O)N4CCN(C)CC4)cc3)cc2)CC1,9,-0.33,0.045,-14,x,-0.28,x,x
CCc1nc(Nc2ccncc2)c2oc3ccccc3c2n1,-8,-0.59,-2.4*,18,-31,-0.00093,441*,242
O=C(CN1CCCCC1)N1c2ccccc2CCc2ccccc21,x,x,x,x,18,x,x,x
N#CCOc1nc(N2CCOCC2)nc(N2CCOCC2)n1,-21,-0.87,0.81,-6,-18,1.6,x,x
c1ccc(Nc2nc(-c3ccncc3)cs2)cc1,x,x,x,x,60,x,x,x
Cc1[nH]c2ccccc2c1C(O)CN1CCN(c2cccc(C(F)(F)F)c2)CC1 (stereo unspecified),-21,1.2,-0.38,-8,23,-2.2,x,x
N#CCSc1nnc(-c2ccccc2O)n1CCc1ccccc1,-4,-0.29,0.19,8,-15,1.4,x,x
COc1ccc2c(c1)Cc1sc(NC(=O)c3ccco3)nc1-2,x,x,x,x,55,x,x,x
Nc1cc(C(=O)O)ccc1Nc1ccccc1,22,-0.64,-0.018,20,x,1.1,x,x
COC(=O)c1cn(CC(=O)NC2CCCCC2)c2ccccc12,20,0.33,-2*,10,-3,0.13,572,219
Cc1nnc(C)c2c(C)n(Cc3ccc4c(c3)OCO4)c(C)c12,-29,0.25,-4.5*,1,x,-0.98,535*,203
O=C(Nc1ccccc1)c1cc2ccccc2o1,x,x,x,x,-33,x,x,x
Cc1nnc(SCc2cccs2)[nH]c1=O,-6,0.047,-0.26,1,x,-0.082,x,x
CCCCn1c(C(C)NC(=O)CCC)nc2ccccc21 (stereo unspecified),4,0.63,-4.1*,-26,x,0.6,555,228
N#Cc1ccccc1Cn1cc(C#N)c2ccccc21,x,x,x,x,31,x,x,x
CN1CCN(S(=O)(=O)c2ccc(NC(=O)c3cccc(S(=O)(=O)N4CCCC4)c3)cc2)CC1,2,-0.36,-16*,0,-54,0.8,43*,210
CCc1ccc(NC(=O)CSc2nnc(-c3ccccn3)n2C)cc1,18,0.17,-0.089,8,x,-0.04,x,x
Cc1ccc(S(=O)(=O)N2CCN(C(=O)CN3CCOCC3)C2)cc1,-15,-0.59,-0.19,-12,x,x,x,x
CCOCCCNc1nc(=S)[nH]c2cc(OC)c(OC)cc12,5,-0.34,-2.9*,-2,24,-0.69,550,206
SMILES,RORA act,M1 agonist,M1 antag,SF-1 act,Htt clearance,D1 allo mod,M1 antag conf,mGluR4 antag
Cc1nc2ccccc2nc1N1CCCCC1,-9,0.21,1.1,19,24,1.2,x,x
CC(=O)OC(C(=O)NCc1ccco1)c1cccnc1 (stereo unspecified),-10,0.97,-1*,-11,-15,-1,657,246
Cc1ccc(-c2cc(C(=O)NCc3ccc4c(c3)OCO4)[nH]n2)c(O)c1C,3,0.36,-1.6*,-11,x,-0.049,653,195
CCOC(=O)c1ccc(NC(=O)CSc2nc3cccnc3n2C)cc1,x,x,x,x,7,x,x,x
CCOC(=O)N1CCC(Nc2c(NCCN3CCN(Cc4ccccc4)CC3)c(=O)c2=O)CC1,15,0.027,-6.7*,14,-38,2.1,551,254
CC(C)(C)NC(=O)Cn1ccc(=N)c2ccccc21,-3,-0.05,-2.5*,-5,14,-0.39,476,192
Cc1ccc(C)c(NC(=O)C2CC(O)CN2C(=O)OC(C)(C)C)c1 (stereo unspecified),-3,0.05,-0.18,8,0,-0.16,x,x
COc1cc2c(cc1OC)CN(Cc1ccc(OC)c(C)c1OC)CC2,-14,-1.8,-3.4*,-17,x,-0.33,406*,274
O=C(CCCN1C(=O)c2ccccc2C1=O)OC1CSCC1NC(=O)c1ccccc1 (stereo unspecified),x,x,x,x,44,x,x,x
OC(CCN1CCCC1)(c1ccccc1)C1CCCCC1 (stereo unspecified),-12,-0.4,-16*,-9,x,0.26,17*,268
CC(=O)Nc1cccc(NC(=O)CSc2nnc(Cc3cccn3C)n2CCc2ccccc2)c1,0,0.1,-1.9*,-18,-201,0.42,641,228
COc1ccc(C2C(C(=O)N3CCOCC3)c3ccccc3C(=O)N2c2ccc(OC)cc2)cc1 (stereo unspecified),-4,-0.19,-13*,17,-45,0.91,701,232
CCn1c(C(=O)NCCCN2CCc3ccccc3C2)cc2sccc21,-18,0.17,-3.6*,3,x,x,492*,233
CCOc1ccc2nc(N3CCCC(C(=O)N4CCN(CC)CC4)C3)sc2c1 (stereo unspecified),1,0.31,-0.4,-1,59,-0.79,x,x
Cc1nnc(SCC(=O)Nc2nccs2)[nH]c1=O,-4,0.086,-14*,-11,x,0.53,587,249
COc1ccc(C(C)=O)c2c1OCCO2,2,0.13,-2.2*,-18,x,0.94,633,236
CN(CC(=O)NC1CCCCCCC1)S(=O)(=O)c1cccc2cccnc12,-11,1.3,0.68,-4,21,x,x,x
CCOc1ccc(-c2nnc3sc(COc4ccc(C)cc4)nn23)cc1,-14,0.3,0.0024,-5,x,-0.74,x,x
